Screening results deposited in PubChem by Johns Hopkins Ion Channel Center.
In the library only some 3.5% were active in any assay of this set; here they are far more common.
MrgX1 ag: agonists of human MrgX1 receptor, primary screen, HEK293 cells, Fluo-4 calcium flux | Fluo-4 calcium fluorescence, agonist mode; hits give high values | Mas-related G-protein coupled receptor member X1 (Homo sapiens), Q96LB2 | hit rate 0.44% among 310,000 | AID 588627, 2011 | B-score at 10 µM;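 active = calcium response B-score plate-corrected fluorescence ratio at least 3 library SD, with starting fluorescence B-score inside 5 SD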
Target sequence (Q96LB2 whole entry, looked up): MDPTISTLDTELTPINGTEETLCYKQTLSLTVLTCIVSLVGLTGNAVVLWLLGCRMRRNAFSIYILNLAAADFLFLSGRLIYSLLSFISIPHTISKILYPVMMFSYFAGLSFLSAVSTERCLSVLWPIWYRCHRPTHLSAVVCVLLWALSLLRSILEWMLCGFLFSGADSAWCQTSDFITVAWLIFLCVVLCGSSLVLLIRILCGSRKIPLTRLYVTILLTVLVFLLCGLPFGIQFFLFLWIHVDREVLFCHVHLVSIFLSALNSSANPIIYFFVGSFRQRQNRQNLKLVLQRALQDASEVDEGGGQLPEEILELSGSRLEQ
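Test system: HEK293 cells stably expressing human MrgX1 receptor; amount: 15,000 cells per well; doses: compound delivered in addition one of three; times: overnight plating before 1 h dye loading; detection: Fluo-4 NW calcium-flux fluorescence, kinetic read; read-out basis: B-scored fluorescence response ratio; controls: positive and negative controls per plate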
RGS4 act: RGS4 potentiators or activators, primary screen, cell-based, HEK293 M3R inducible RGS4, calcium flux | carbachol calcium flux Fluo4; hits give low values | B-score at 10 µM | hit rate 0.92% among 310,000;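 active = B-score of the integrated calcium signal more than 4 SD below the library mean, with starting fluorescence not abnormally high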;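 also: negative B-score means reduced calcium response which marks RGS4 activation or potentiation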
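System – HEK293 FlpIn-TREx cells, stable M3R, doxycycline-inducible RGS4 · Reagent – ECmax carbachol challenge · Times – compound preincubation 20 min at room temperature before agonist · Technique – Fluo4 fluorescence kinetic imaging of calcium · Measure – B score of integrated Fluo4 ratio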
MrgX1 antagonist: antagonists of human MrgX1 receptor, primary screen, HEK293 cells, Fluo-4 calcium flux | Mas-related G-protein coupled receptor member X1 (Homo sapiens), Q96LB2 | BAM8-22 antagonism; hits give low values | B-score at 10 µM | hit rate 1.3% among 310,000 | AID 588676, 2011;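 active = calcium-response B-score plate-corrected more than 3 library SD below zero, starting fluorescence within 5 deviations, no agonist response on first addition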;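 also: peak minus trough fluorescence over baseline after final BAM8-22 challenge near maximal dose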
MrgX1 allo act: positive allosteric modulators of MrgX1, primary screen, HEK293 cells, Fluo-4 calcium flux; Mas-related G-protein coupled receptor member X1 (Homo sapiens), Q96LB2; FDSS; hits give high values; B-score at 10 µM; hit rate 0.63% among 310,000;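 active = plate-corrected calcium response at least 3 library SD above typical, normal starting fluorescence, not activating the receptor alone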;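 also: compound read alongside a low EC10 to EC30 dose of BAM8-22 agonist; peak minus trough fluorescence over baseline measured at the second addition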
RGS4 inh: RGS4 inhibitors, primary screen, cell-based, HEK293 M3R inducible RGS4, calcium flux | hit rate 0.45% among 310,000 | Fluo-4 calcium flux; hits give high values; triggered by carbachol at its EC20 | B-score at 10 µM | AID 463165, 2010 | Regulator of G-protein signaling 4 (Homo sapiens), P49798;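 active = B-score, a plate-corrected calcium signal, over three deviations above library mean, with baseline fluorescence within five deviations of library mean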;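 also: RGS4 expression induced by doxycycline in cells with stable M3 receptor; B-score is computed from the integrated fluorescence ratio over baseline after carbachol; higher B-score means a larger calcium signal and so more RGS4 inhibition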
Target sequence (P49798 whole entry, looked up): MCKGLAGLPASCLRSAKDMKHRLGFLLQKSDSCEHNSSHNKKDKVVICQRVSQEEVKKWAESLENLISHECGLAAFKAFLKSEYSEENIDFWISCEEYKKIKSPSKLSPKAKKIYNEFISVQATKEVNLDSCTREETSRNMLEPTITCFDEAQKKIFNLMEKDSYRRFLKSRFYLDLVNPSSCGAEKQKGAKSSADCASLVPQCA
MrgX1 ag reconf: MrgX1 receptor agonists, duplicate retest, confirmation, HEK293 cells, Fluo-4 calcium flux; hit rate 78% among 600; shares compounds with MrgX1 ag; Fluo-4 calcium fluorescence, FDSS; activation, % at 10 µM;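 active = calcium signal rise, corrected for plate position, at least 3 library SD high, with starting brightness within 5 such deviations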
HEK293 Ca flux: nonspecific calcium signal in parental HEK293, confirmation, counter-screen for MrgX1 antagonist project, parental HEK293 cells, Fluo-4 calcium flux. shares compounds with MrgX1 antagonist. Fluo-4 calcium fluorescence, FDSS. fluorescence ratio F(max-min)/F0 at 10 µM. hit rate 2% among 4,000. AID 624111, 2012;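 active = duplicate-averaged calcium fluorescence ratio at least three times the standard deviation of buffer wells, a nonspecific response in parental cells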
HEK293 Ca counter: calcium response in parental HEK293 cells, primary screen, counter-screen for MrgX1 allosteric activator project, cell-based, Fluo-4 calcium flux, duplicate; shares compounds with MrgX1 antagonist; Fluo-4 fluorescence ratio; hits give high values; fluorescence ratio F(max-min)/F0 at 10 µM; hit rate 0.4% among 4,000; AID 624114, 2012;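 active = calcium fluorescence ratio, averaged over duplicates, at least 3 SD of the buffer-well ratio, meaning a nonspecific response in receptor-free cells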;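 also: untransfected parental HEK293 lacking MrgX1 used as counterscreen for MrgX1 allosteric activators; fluorescence change taken during the second addition on a kinetic imager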
HEK293 Ca cntr2: calcium response in parental HEK293 cells, primary screen, counter-screen for MrgX1 agonist project, cell-based, Fluo-4 calcium flux, duplicate, agonist mode. shares compounds with MrgX1 antagonist. Fluo-4 calcium fluorescence (FDSS); hits give high values. fluorescence ratio F(max-min)/F0 at 10 µM. hit rate 8.7% among 4,000. AID 624115, 2012;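 active = calcium fluorescence ratio at least three times the spread of buffer wells, meaning a non-specific response in parental cells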
* = called active by the depositor; i = inactive; . = not tested or not shown.

SMILES | MrgX1 ag | RGS4 act | MrgX1 antagonist | MrgX1 allo act | RGS4 inh | MrgX1 ag reconf | HEK293 Ca flux | HEK293 Ca counter | HEK293 Ca cntr2
OCCn1nc(-c2ccccc2)cc1-c1ccccc1 | 31.6* | i | i | i | i | i | i | i | i
COc1ccc(C2/C=C\CNCC(=O)N2Cc2ccc(F)cc2)cc1 (stereo not drawn) | i | i | i | i | i | . | . | . | .
CCCc1nc2ccccc2c(=O)n1/N=C/c1c(C)[nH]n(-c2ccc(C)cc2)c1=O | 78.3* | i | i | i | i | 319.9%* | i | i | 91.1*
Cc1ccc(NC(=O)C(C)OC(=O)CCN=C2NS(=O)(=O)c3ccccc32)cc1 (stereo not drawn) | i | i | i | i | i | . | . | . | .
O=C1Cc2ccccc2Sc2ccc(O)cc21 | 29.2* | i | i | i | i | 114.0%* | i | i | i
CS(=O)(=O)N(CC(=O)Nc1cccc([N+](=O)[O-])c1)c1ccccc1 | i | i | i | i | i | . | . | . | .
O=[N+]([O-])c1cccc(S(=O)(=O)NC2CC3CCC2C3)c1 (stereo not drawn) | i | i | i | i | i | . | . | . | .
CCOc1ccccc1N(CC(=O)N1CCOCC1)S(=O)(=O)c1ccccc1 | 138* | i | i | i | i | 540.9%* | i | i | 103*
Cc1ccc(C(=O)NCC(=O)OCC(=O)NCC(F)(F)F)cc1 | i | i | i | i | i | . | . | . | .
COc1cc(OC)cc(-c2nnc(NC(=O)CCS(=O)(=O)c3ccc(C)cc3)o2)c1 | i | i | i | i | i | . | . | . | .
CCCCOc1ccc(CSC(=N)N)cc1Cl | 35.1* | i | i | i | i | 164.1%* | i | i | i
CC1CCCCN1S(=O)(=O)c1ccc(C(=O)Nc2nnc(-c3ccccc3Cl)o2)cc1 (stereo not drawn) | 40.5* | i | i | i | i | 322.8%* | i | i | 62.7*
Cc1ccc(S(=O)(=O)N2CCC(C(=O)OCC(=O)N3CC(C)CC(C)C3)CC2)cc1C (stereo not drawn) | i | i | i | i | i | . | . | . | .
O=S(=O)(c1ccccc1)c1nnn2c1nc(NC1CCN(Cc3ccccc3)CC1)c1ccccc12 | 60* | i | i | i | i | 274.1%* | i | i | i
CCN=C1S/C(=C\c2cc(Cl)c(OC)c(OC)c2)C(=O)N1CC | i | i | i | i | i | . | . | . | .
CC(C)Cc1csc(NC(=O)c2ccc(Br)cc2)c1C(=O)O | 44.9* | i | i | i | i | i | i | i | i
CC(C)CN1CCN(Cc2nc3ccccc3s2)CC1CCO (stereo not drawn) | i | i | i | i | i | . | . | . | .
Cc1cc(NCCCO)n2nc(-c3cccs3)cc2n1 | i | i | i | i | i | . | . | . | .
CC(C)CN(CC(C)C)S(=O)(=O)N1CCC(C(=O)NCc2ccc(F)cc2)CC1 | i | i | i | i | i | . | . | . | .
CCOC(=O)c1nn(-c2ccc(C)cc2)c(=O)cc1OCC(=O)N1CCN(c2ccccc2)CC1 | i | i | i | i | i | . | . | . | .
O=C(CCc1nnc(CCCCc2ccccc2)o1)NCCn1cccn1 | i | i | i | i | i | . | . | . | .
COC(=O)c1c(C)nc2ccccc2c1C(=O)O | i | i | i | i | i | . | . | . | .
CCCCC(=O)NC(=S)Nc1cccc(C(=O)O)c1 | 31.9* | i | i | i | i | i | i | i | i
Nc1ccc2c(c1)CC(=O)c1ccccc1S2 | 42.1* | i | i | i | i | 102.3%* | i | i | i
N#CCSc1ncnc2ccccc12 | i | i | i | i | i | . | . | . | .
SMILES | MrgX1 ag | RGS4 act | MrgX1 antagonist | MrgX1 allo act | RGS4 inh | MrgX1 ag reconf | HEK293 Ca flux | HEK293 Ca counter | HEK293 Ca cntr2
CCCc1[nH]n(-c2nc3ccccc3s2)c(=O)c1C=NCC1CCCO1 (stereo not drawn) | 51* | i | i | i | i | 187.2%* | i | i | i
O=C(CCCN1Cc2ccccc2C1)c1ccc(F)cc1 | 37.8* | i | i | i | i | 145.1%* | i | i | i
CCCCCCCC1CC(CSC(=N)N)OC1=O (stereo not drawn) | 41* | i | i | i | i | 164.1%* | i | i | i
O=C1C(=O)N(Cc2cccs2)c2ccccc21 | 32.7* | i | i | i | i | 184.8%* | i | i | i
Cc1cc(C)c(C(N)=O)c(Nc2cccc(Cl)c2)n1 | i | i | i | i | i | . | . | . | .
Cc1ccc(S(=O)(=O)N(C)CC(=O)Nc2cc(C)ccn2)cc1 | i | i | i | i | i | . | . | . | .
COc1ccc(OCCn2c(N)nc3ccccc32)cc1 | 29.9* | i | i | i | i | 153.4%* | i | i | i
CN(C)c1ccc(/C=C(/C(=O)c2ccc(Cl)cc2Cl)n2cncn2)cc1 | 76.9* | i | i | i | i | i | 0.328* | i | i
COc1ccc(NC(=O)C2CCN(S(=O)(=O)c3ccc4c(c3)CC(C)N4C(C)=O)CC2)c(OC)c1 (stereo not drawn) | i | i | i | i | i | . | . | . | .
CC(Oc1ccccc1F)C(=O)NC1CCS(=O)(=O)C1 (stereo not drawn) | i | i | i | i | i | . | . | . | .
c1csc(C2C3=C(Nc4ncnn42)c2ccccc2OC3)c1 (stereo not drawn) | 31.3* | i | i | i | i | 121.6%* | i | i | i
CCOC(=O)Cn1c(CCC(=O)O)ccc1-c1ccc(F)cc1 | 44.9* | i | i | i | i | 169.6%* | i | i | i
CSCc1cc(N2CCOCC2)nc(-c2ccccc2)n1 | i | i | i | i | i | . | . | . | .
N#CC1(NC(=O)COC(=O)c2cc(=O)[nH]c3ccccc23)CCCCC1 | i | i | i | i | i | . | . | . | .
